# According to ChEMBL document CHEMBL1821568, “Conjugates of 3α-methoxyserrat-14-en-21β-ol (PJ-1) and 3β-methoxyserrat-14-en-21β-ol (PJ-2) as cancer chemopreventive agents” (Eur J Med Chem, 2011):
# Columns and labels:
# Raji [1] = assay: Inhibition of TPA-induced EBV-early antigen activation in human Raji cells assessed as EA activation at 1000 molar ratio after 48 hrs relative to control; format: cell-based; set-up: scale not given: the % may be the effect or the level left; conditions: human gammaherpesvirus 4
# Outline: (§1)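 Raji cells (non-producer sub-line, spontaneous EA under 0.1%) at 1×10^6/mL, incubated 37 °C for 48 h with n-butyric acid (4 mmol), TPA (32 pmol in DMSO) and compound in DMSO. Dose expressed as mol ratio to TPA (1000, 500, 100, 10). EA-positive cells were detected by indirect immunofluorescence with NPC patient serum, at least 500 cells counted. Assays were run in triplicate. Results are relative to butyrate+TPA control (100%). IC50 given in nM.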
# Raji [2] = assay: Inhibition of TPA-induced EBV-early antigen activation in human Raji cells assessed as EA activation at 500 molar ratio after 48 hrs relative to control; format: cell-based; set-up: scale not given: the % may be the effect or the level left; conditions: human gammaherpesvirus 4; outline: as §1
# Raji [3] = assay: Inhibition of TPA-induced EBV-early antigen activation in human Raji cells assessed as EA activation at 100 molar ratio after 48 hrs relative to control; format: cell-based; conditions: human gammaherpesvirus 4; outline: as §1
# Raji [4] = assay: Inhibition of TPA-induced EBV-early antigen activation in human Raji cells assessed as EA activation at 10 molar ratio after 48 hrs relative to control; format: cell-based; set-up: scale not given: the % may be the effect or the level left; conditions: human gammaherpesvirus 4; outline: as §1
# [5] = Cytotoxicity against human Raji cells carrying EBV genome assessed as cell viability at 1000 molar ratio by trypan blue staining method; format: cell-based; conditions: read-out: Activity
# Outline: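 Raji cells (EBV genome-carrying, in RPMI-1640 with 10% FBS) at 1×10^6/mL, incubated 48 h at 37 °C with n-butyric acid (4 mmol), TPA (32 pmol) and test compound in DMSO. Viability scored by Trypan Blue staining. Molar ratio means mol of compound per mol of TPA (32 pmol).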
# [6] = Inhibition of TPA-induced EBV-early antigen activation in human Raji cells assessed as EA activation after 48 hrs; format: cell-based, human gammaherpesvirus 4; outline: as §1
# Mus musculus [7] = assay: Inhibition of DMBA-induced and TPA-promoted carcinogenesis in ICR mouse assessed as reduction of mouse bearing papillomas at 85 nmol administered 1 hr before TPA treatment measured after 10 to 15 weeks; format: functional
# Outline: (§2)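 Female SPF ICR mice, 6 weeks old, 15 per group, backs shaved. Initiation was one topical dose of DMBA (390 nmol) in acetone 0.1 mL. Promotion was TPA (1.7 nmol) twice weekly, with compound given topically at 85 nmol. Papilloma incidence and papillomas per mouse were followed to week 20, and tumor length and width were recorded. Significance was set at P<0.05 versus the DMBA/TPA control.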
# Mus musculus [8] = assay: Inhibition of DMBA-induced and TPA-promoted carcinogenesis in ICR mouse assessed as reduction of mouse bearing papillomas at 85 nmol administered 1 hr before TPA treatment measured after 20 weeks; format: functional; outline: as §2
# Mus musculus [9] = assay: Inhibition of DMBA-induced and TPA-promoted carcinogenesis in ICR mouse assessed as reduction of mouse bearing papillomas length at 85 nmol administered 1 hr before TPA treatment measured after 20 weeks; format: functional; outline: as §2
# Mus musculus [10] = assay: Inhibition of DMBA-induced and TPA-promoted carcinogenesis in ICR mouse assessed as reduction of mouse bearing papillomas width at 85 nmol administered 1 hr before TPA treatment measured after 20 weeks; format: functional; outline: as §2
# Mus musculus [11] = species on record: Mus musculus; assay: Toxicity in ICR mouse assessed as change in body weight at 85 nmol; format: organism-based; conditions: in vivo
# Mus musculus [12] = species on record: Mus musculus; assay: Toxicity in ICR mouse assessed as lesional damage at 85 nmol; format: organism-based; conditions: in vivo
# Mus musculus [13] = assay: Toxicity in ICR mouse assessed as edema at 85 nmol; format: organism-based; conditions: in vivo
# Mus musculus [14] = species on record: Mus musculus; assay: Toxicity in ICR mouse assessed as erosion at 85 nmol; format: organism-based; conditions: in vivo
# Mus musculus [15] = species on record: Mus musculus; assay: Toxicity in ICR mouse assessed as ulcer at 85 nmol; format: organism-based; conditions: in vivo
structure (smiles),measurement,setting,value
CO[C@H]1CC[C@@]2(C)[C@@H](CC[C@@]3(C)CC4=CC[C@H]5C(C)(C)[C@H](OC(=O)CN6CCCCC6)CC[C@]5(C)[C@H]4CC[C@@H]32)C1(C)C,Activity,Raji [1],13.5%
same,Activity,Raji [2],46.3%
same,EA activation relative to control,Raji [3],82%
same,Activity,Raji [4],100%
same,viability at 1000 molar ratio,[5],60%
same,IC50,[6],460 nM
CC1(C)CC[C@]2(C(=O)O)CC[C@]3(C)C(=CC[C@@H]4[C@@]5(C)CC[C@H](O)C(C)(C)[C@@H]5CC[C@]43C)[C@@H]2C1 [OLEANOLIC_ACID],Activity,Raji [1],12.7%
same,Activity,Raji [2],30%
same,EA activation relative to control,Raji [3],80%
same,Activity,Raji [4],100%
same,IC50,[6],449 nM
CO[C@H]1CC[C@@]2(C)[C@@H](CC[C@@]3(C)CC4=CC[C@H]5C(C)(C)[C@H](OC(=O)CC(C)(C)C(=O)O)CC[C@]5(C)[C@H]4CC[C@@H]32)C1(C)C,Activity,Raji [1],0%
same,Activity,Raji [2],28.5%
same,EA activation relative to control,Raji [3],67%
same,Activity,Raji [4],90.3%
same,viability at 1000 molar ratio,[5],60%
same,IC50,[6],248 nM
CO[C@@H]1CC[C@@]2(C)[C@@H](CC[C@@]3(C)CC4=CC[C@H]5C(C)(C)[C@H](OC(=O)CCC(=O)Oc6ccc([C@@H]7CC(=O)c8c(O)cc(O)cc8O7)cc6)CC[C@]5(C)[C@H]4CC[C@@H]32)C1(C)C,Activity,Raji [1],14.3%
same,Activity,Raji [2],48.7%
same,EA activation relative to control,Raji [3],81%
same,Activity,Raji [4],100%
same,viability at 1000 molar ratio,[5],60%
same,IC50,[6],473 nM
CO[C@H]1CC[C@@]2(C)[C@@H](CC[C@@]3(C)CC4=CC[C@H]5C(C)(C)[C@H](OC(=O)CN)CC[C@]5(C)[C@H]4CC[C@@H]32)C1(C)C,Activity,Raji [1],12%
same,Activity,Raji [2],42.5%
same,EA activation relative to control,Raji [3],80.3%
same,Activity,Raji [4],100%
same,viability at 1000 molar ratio,[5],60%
same,IC50,[6],449 nM
CO[C@@H]1CC[C@@]2(C)[C@@H](CC[C@@]3(C)CC4=CC[C@H]5C(C)(C)[C@H](OC(=O)CC(C)(C)C(=O)O)CC[C@]5(C)[C@H]4CC[C@@H]32)C1(C)C,Activity,Raji [1],0%
same,Activity,Raji [2],29.7%
same,EA activation relative to control,Raji [3],67.5%
same,Activity,Raji [4],91.5%
same,viability at 1000 molar ratio,[5],60%
same,IC50,[6],251 nM
same,inhibition (INH),Mus musculus [7],13.3%
same,inhibition (INH),Mus musculus [8],80%
same,Activity,Mus musculus [9],16 mm
same,Activity,Mus musculus [10],14 mm
same,Activity,Mus musculus [11],Non-toxic
same,Activity,Mus musculus [12],Non-toxic
same,Activity,Mus musculus [13],Non-toxic
same,Activity,Mus musculus [14],Non-toxic
same,Activity,Mus musculus [15],Non-toxic
CO[C@H]1CC[C@@]2(C)[C@@H](CC[C@@]3(C)CC4=CC[C@H]5C(C)(C)[C@H](OC(=O)CCC(=O)O)CC[C@]5(C)[C@H]4CC[C@@H]32)C1(C)C,Activity,Raji [1],0%
same,Activity,Raji [2],33.6%
same,EA activation relative to control,Raji [3],69.5%
same,Activity,Raji [4],93.8%
same,viability at 1000 molar ratio,[5],60%
same,IC50,[6],285 nM
CO[C@H]1CC[C@@]2(C)[C@@H](CC[C@@]3(C)CC4=CC[C@H]5C(C)(C)[C@H](OC(=O)CCC(=O)Oc6ccc(-c7coc8cc(O)cc(O)c8c7=O)cc6)CC[C@]5(C)[C@H]4CC[C@@H]32)C1(C)C,Activity,Raji [1],12%
same,Activity,Raji [2],45.2%
same,EA activation relative to control,Raji [3],79.6%
same,Activity,Raji [4],100%
same,viability at 1000 molar ratio,[5],60%
same,IC50,[6],455 nM
CO[C@@H]1CC[C@@]2(C)[C@@H](CC[C@@]3(C)CC4=CC[C@H]5C(C)(C)[C@H](OC(=O)CCC(=O)O)CC[C@]5(C)[C@H]4CC[C@@H]32)C1(C)C,Activity,Raji [1],0%
same,Activity,Raji [2],32.4%
same,EA activation relative to control,Raji [3],68.3%
same,Activity,Raji [4],92.4%
same,viability at 1000 molar ratio,[5],60%
same,IC50,[6],281 nM
CO[C@H]1CC[C@@]2(C)[C@@H](CC[C@@]3(C)CC4=CC[C@H]5C(C)(C)[C@H](OC(=O)CCC(=O)Oc6ccc([C@@H]7CC(=O)c8c(O)cc(O)cc8O7)cc6)CC[C@]5(C)[C@H]4CC[C@@H]32)C1(C)C,Activity,Raji [1],14%
same,Activity,Raji [2],47.3%
same,EA activation relative to control,Raji [3],80%
same,Activity,Raji [4],100%
same,viability at 1000 molar ratio,[5],60%
same,IC50,[6],470 nM
CO[C@H]1CC[C@@]2(C)[C@@H](CC[C@@]3(C)CC4=CC[C@H]5C(C)(C)[C@H](OC(=O)CCC(=O)Oc6ccc(-c7coc8cc(O)ccc8c7=O)cc6)CC[C@]5(C)[C@H]4CC[C@@H]32)C1(C)C,Activity,Raji [1],15%
same,Activity,Raji [2],49.4%
same,EA activation relative to control,Raji [3],82.6%
same,Activity,Raji [4],100%
same,viability at 1000 molar ratio,[5],60%
same,IC50,[6],495 nM
COc1c(O)cc(C(=O)O[C@@H]2CC[C@]3(C)[C@H]4CC[C@H]5[C@@](C)(CC[C@H]6C(C)(C)[C@@H](OC)CC[C@@]65C)CC4=CC[C@H]3C2(C)C)cc1O,Activity,Raji [1],4.7%
same,Activity,Raji [2],37.8%
same,EA activation relative to control,Raji [3],72.5%
same,Activity,Raji [4],93.4%
same,viability at 1000 molar ratio,[5],60%
same,IC50,[6],375 nM
CO[C@@H]1CC[C@@]2(C)[C@@H](CC[C@@]3(C)C[C@]45CC[C@@H]6C(C)(C)[C@H](OC(=O)CC(C)(C)C(=O)O)CC[C@@]6(C)[C@@]4(CC[C@@H]32)O5)C1(C)C,Activity,Raji [1],0%
same,Activity,Raji [2],26.6%
same,EA activation relative to control,Raji [3],68.4%
same,Activity,Raji [4],89.6%
same,viability at 1000 molar ratio,[5],60%
same,IC50,[6],230 nM
same,inhibition (INH),Mus musculus [7],26.6%
same,inhibition (INH),Mus musculus [8],93.3%
same,Activity,Mus musculus [9],18 mm
same,Activity,Mus musculus [10],17 mm
same,Activity,Mus musculus [11],Non-toxic
same,Activity,Mus musculus [12],Non-toxic
same,Activity,Mus musculus [13],Non-toxic
same,Activity,Mus musculus [14],Non-toxic
same,Activity,Mus musculus [15],Non-toxic
CO[C@@H]1CC[C@@]2(C)[C@@H](CC[C@@]3(C)CC4=CC[C@H]5C(C)(C)[C@H](OC(=O)CCC(=O)Oc6ccc(-c7coc8cc(O)cc(O)c8c7=O)cc6)CC[C@]5(C)[C@H]4CC[C@@H]32)C1(C)C,Activity,Raji [1],12.2%
same,Activity,Raji [2],45.9%
same,EA activation relative to control,Raji [3],81%
same,Activity,Raji [4],100%
same,viability at 1000 molar ratio,[5],60%
same,IC50,[6],458 nM
CO[C@H]1CC[C@@]2(C)[C@@H](CC[C@@]3(C)CC4=CC[C@H]5C(C)(C)[C@H](OC(=O)c6cc(O)c(O)c(O)c6)CC[C@]5(C)[C@H]4CC[C@@H]32)C1(C)C,Activity,Raji [1],2.2%
same,Activity,Raji [2],36.5%
same,EA activation relative to control,Raji [3],71.3%
same,Activity,Raji [4],91.5%
same,viability at 1000 molar ratio,[5],60%
same,IC50,[6],290 nM
same,inhibition (INH),Mus musculus [7],20%
same,inhibition (INH),Mus musculus [8],86.6%
same,Activity,Mus musculus [9],18 mm
same,Activity,Mus musculus [10],15 mm
same,Activity,Mus musculus [11],Non-toxic
same,Activity,Mus musculus [12],Non-toxic
same,Activity,Mus musculus [13],Non-toxic
same,Activity,Mus musculus [14],Non-toxic
same,Activity,Mus musculus [15],Non-toxic
CO[C@@H]1CC[C@@]2(C)[C@@H](CC[C@@]3(C)CC4=CC[C@H]5C(C)(C)[C@H](OC(=O)CCC(=O)Oc6ccc(-c7coc8cc(O)ccc8c7=O)cc6)CC[C@]5(C)[C@H]4CC[C@@H]32)C1(C)C,Activity,Raji [1],15.8%
same,Activity,Raji [2],50.3%
same,EA activation relative to control,Raji [3],83.4%
same,Activity,Raji [4],100%
same,viability at 1000 molar ratio,[5],60%
same,IC50,[6],498 nM
